Columns and labels:
[1] = Plasma concentration in rat at 4 mg/kg, po cassette dosing after 2 hrs; assay type: ADME, organism-based; parameters: dose 4 mg/kg, route oral
In short: (§1)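 Cassette screen: mixture of 4 compounds, each at 4 mg/kg, dosed orally to 2 rats; plasma sampled at 1 h and 2 h, solid-phase extracted and quantified by HPLC-UV or LC/MS against calibration standards in blank plasma (LOQ 7 ng/mL).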

[2] = Clearance in rat at 2 mg/kg, iv; assay type: ADME, organism-based; parameters: dose 2 mg/kg, route intravenous; conditions: in vivo
In short: (§2)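 Fasted animals dosed IV by bolus at 2 mg/kg in 70% PEG-400:30% water; N=3 per dose and route. Plasma separated at 4°C, stored near -20°C, solid-phase extracted, assayed by HPLC-UV or LC/MS with blank-plasma calibration (r2 > 0.99, LOQ 7 ng/mL); parameters from non-compartmental analysis.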

[3] = Volume of distribution at steady state in rat at 2 mg/kg, iv; assay type: ADME, organism-based; parameters: dose 2 mg/kg, route intravenous; conditions: in vivo, read-out: Vdss; in short: as §2
[4] = Inhibition of HCV full-length NS5B polymerase; parameters: species or system Hepacivirus hominis
In short: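 Polymerase inhibition with full-length NS5B enzyme in a biochemical assay; IC50 averaged from duplicate measurements, at least two determinations.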

[5] = Half life in human liver microsomes; assay type: ADME
[6] = Inhibition of Hepatitis C virus genotype 1b Con1 NS5B RNA dependent RNA polymerase activity using Bright-Glo luciferase substrate by cell-based 1b luciferase reporter assay; parameters: species or system Hepatitis C virus (isolate Con1)
In short: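 Cell-based genotype 1b luciferase reporter replicon assay; EC50 determined in duplicate, values averaged over at least two determinations.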

[7] = Plasma concentration in rat at 4 mg/kg, po cassette dosing after 1 hr; assay type: ADME, organism-based; parameters: dose 4 mg/kg, route oral; in short: as §1
[8] = Oral bioavailability in rat at 10 mg/kg; assay type: ADME, organism-based; conditions: in vivo
In short: (§3)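 Single-compound oral PK after overnight fast; 10 mg/kg given as suspension in 0.5% methylcellulose and 0.3% Tween-80, with or without 1% NMP as added solubilizer; N=3 per dose and route. Plasma kept on ice, centrifuged at 4°C, stored near -20°C, extracted by solid phase, quantified by HPLC-UV or LC/MS against blank-plasma standards (LOQ 7 ng/mL); non-compartmental analysis.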

[9] = AUC in rat at 10 mg/kg, po; assay type: ADME, organism-based; parameters: dose 10 mg/kg, route oral; conditions: plasma; in short: as §3
[10] = Cmax in rat at 10 mg/kg, po; assay type: ADME, organism-based; parameters: dose 10 mg/kg, route oral; conditions: in vivo; in short: as §3
[11] = Mean residence time in rat at 10 mg/kg, po; assay type: ADME, organism-based; parameters: dose 10 mg/kg, route oral; conditions: in vivo; in short: as §3
[12] = Half life in rat at 2 mg/kg, iv; assay type: ADME, organism-based; parameters: dose 2 mg/kg, route intravenous; conditions: in vivo; in short: as §2
[13] = Permeability across apical to basolateral side in human Caco2 cells; assay type: ADME, cell-based; conditions: Caco-2, read-out: permeability
[14] = Cardiotoxicity in guinea pig papillary muscles assessed as action potential duration at 90% repolarization
Hepatitis C virus [15] = test: Antiviral activity against Hepatitis C virus genotype 1b by cell-based replicon assay; assay type: functional, Hepacivirus hominis
[16] = Mean residence time in dog at 10 mg/kg, po; assay type: ADME, organism-based, Canis lupus familiaris; parameters: dose 10 mg/kg, route oral; conditions: in vivo; in short: as §3
Cytochrome P450 2C19 = Cytochrome P450 2C19 (Homo sapiens, UniProt P33261); test: Inhibition of CYP2C19 (unknown origin); assay type: ADME
Cytochrome P450 2C19, sequence (P33261 whole entry): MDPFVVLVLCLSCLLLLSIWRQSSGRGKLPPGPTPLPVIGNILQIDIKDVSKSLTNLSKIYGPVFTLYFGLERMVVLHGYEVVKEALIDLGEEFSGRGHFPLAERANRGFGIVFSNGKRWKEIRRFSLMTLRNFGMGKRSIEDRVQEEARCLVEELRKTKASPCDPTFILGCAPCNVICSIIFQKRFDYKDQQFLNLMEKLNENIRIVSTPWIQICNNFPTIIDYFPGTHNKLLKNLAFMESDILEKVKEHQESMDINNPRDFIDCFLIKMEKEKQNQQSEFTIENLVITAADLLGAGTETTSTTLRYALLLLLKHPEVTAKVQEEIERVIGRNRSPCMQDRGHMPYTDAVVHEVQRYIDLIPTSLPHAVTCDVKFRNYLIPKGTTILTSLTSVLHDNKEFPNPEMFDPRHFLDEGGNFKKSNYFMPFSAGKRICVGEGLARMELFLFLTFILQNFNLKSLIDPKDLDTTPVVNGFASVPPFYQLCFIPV

Rhesus monkey [17] = test: Clearance in monkey at 2 mg/kg, iv; assay type: ADME, organism-based, Macaca mulatta; parameters: dose 2 mg/kg, route intravenous; conditions: in vivo; in short: as §2
[18] = Oral bioavailability in dog at 10 mg/kg; assay type: ADME, organism-based, Canis lupus familiaris; conditions: in vivo; in short: as §3
[19] = Permeability across apical at pH6 to basolateral side at pH 7.4 in human Caco2 cells; assay type: ADME, cell-based; conditions: Caco-2, pH 6, read-out: permeability
In short: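 Caco-2 monolayer permeability measured apical to basolateral, apical side at pH 6.0 and basolateral at pH 7.4.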

[20] = Half life in rat liver microsomes; assay type: ADME
[21] = Cmax in monkey at 10 mg/kg, po; assay type: ADME, organism-based, Macaca mulatta; parameters: dose 10 mg/kg, route oral; conditions: rhesus monkey, in vivo; in short: as §3
[22] = Half life in dog at 2 mg/kg, iv; assay type: ADME, organism-based, Canis lupus familiaris; parameters: dose 2 mg/kg, route intravenous; conditions: in vivo; in short: as §2
Canis familiaris = test: Cardiotoxicity in dog assessed as electrocardiographic parameters up to 200 mg/kg; assay type: toxicity, organism-based, Canis lupus familiaris; parameters: dose 200 mg/kg; conditions: in vivo
[23] = Cytotoxicity against human HuH7 cells assessed as cell viability by MTT assay; assay type: cell-based; conditions: Huh-7 cells, read-out: TC50 (the source's name)
Cytochrome P450 1A2 = molecular target: T1, Cytochrome P450 1A2 (Homo sapiens, UniProt P05177); test: Inhibition of CYP1A2 (unknown origin); assay type: ADME
T1 sequence (P05177 whole entry): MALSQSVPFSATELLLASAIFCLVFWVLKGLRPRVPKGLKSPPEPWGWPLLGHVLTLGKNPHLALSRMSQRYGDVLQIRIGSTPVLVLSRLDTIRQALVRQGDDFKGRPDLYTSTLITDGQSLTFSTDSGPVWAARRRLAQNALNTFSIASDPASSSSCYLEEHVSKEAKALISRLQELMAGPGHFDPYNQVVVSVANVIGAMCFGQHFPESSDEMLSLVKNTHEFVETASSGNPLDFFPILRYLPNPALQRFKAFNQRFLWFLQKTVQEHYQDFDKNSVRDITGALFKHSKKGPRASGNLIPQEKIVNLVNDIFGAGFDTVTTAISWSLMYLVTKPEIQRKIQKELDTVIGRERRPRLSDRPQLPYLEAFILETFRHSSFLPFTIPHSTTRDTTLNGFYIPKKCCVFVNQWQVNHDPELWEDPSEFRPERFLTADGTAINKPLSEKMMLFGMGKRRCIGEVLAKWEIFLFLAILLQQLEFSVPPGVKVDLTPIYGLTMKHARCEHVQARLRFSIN

Cytochrome P450 3A4 = Cytochrome P450 3A4 (Homo sapiens, UniProt P08684); test: Inhibition of CYP3A4 (unknown origin); assay type: ADME
Cytochrome P450 3A4, sequence (P08684 whole entry): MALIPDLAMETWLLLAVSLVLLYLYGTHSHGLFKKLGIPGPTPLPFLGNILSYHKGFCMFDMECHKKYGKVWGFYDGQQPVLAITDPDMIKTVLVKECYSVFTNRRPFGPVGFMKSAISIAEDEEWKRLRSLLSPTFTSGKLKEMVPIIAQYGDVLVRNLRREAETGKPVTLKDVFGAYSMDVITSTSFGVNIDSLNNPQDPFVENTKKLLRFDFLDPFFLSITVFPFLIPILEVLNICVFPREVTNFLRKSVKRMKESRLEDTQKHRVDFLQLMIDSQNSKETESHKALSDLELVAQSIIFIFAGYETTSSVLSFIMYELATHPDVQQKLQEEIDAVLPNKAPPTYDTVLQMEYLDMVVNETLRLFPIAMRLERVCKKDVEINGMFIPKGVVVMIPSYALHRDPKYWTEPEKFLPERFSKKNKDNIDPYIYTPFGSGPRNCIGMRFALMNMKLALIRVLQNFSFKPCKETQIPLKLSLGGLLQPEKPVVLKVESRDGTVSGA

[24] = Clearance in dog at 2 mg/kg, iv; assay type: ADME, organism-based, Canis lupus familiaris; parameters: dose 2 mg/kg, route intravenous; conditions: in vivo; in short: as §2
Salmonella typhimurium = test: Mutagenic activity in Salmonella typhimurium by Ames test; assay type: toxicity, organism-based; conditions: salmonella enterica subsp. enterica serovar typhimurium
In short: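 Ames test run with and without metabolic activation at doses up to maximum solubility.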

Cytochrome P450 2D6 = Cytochrome P450 2D6 (Homo sapiens, UniProt P10635); test: Inhibition of CYP2D6 (unknown origin); assay type: ADME
Cytochrome P450 2D6, sequence (P10635 whole entry): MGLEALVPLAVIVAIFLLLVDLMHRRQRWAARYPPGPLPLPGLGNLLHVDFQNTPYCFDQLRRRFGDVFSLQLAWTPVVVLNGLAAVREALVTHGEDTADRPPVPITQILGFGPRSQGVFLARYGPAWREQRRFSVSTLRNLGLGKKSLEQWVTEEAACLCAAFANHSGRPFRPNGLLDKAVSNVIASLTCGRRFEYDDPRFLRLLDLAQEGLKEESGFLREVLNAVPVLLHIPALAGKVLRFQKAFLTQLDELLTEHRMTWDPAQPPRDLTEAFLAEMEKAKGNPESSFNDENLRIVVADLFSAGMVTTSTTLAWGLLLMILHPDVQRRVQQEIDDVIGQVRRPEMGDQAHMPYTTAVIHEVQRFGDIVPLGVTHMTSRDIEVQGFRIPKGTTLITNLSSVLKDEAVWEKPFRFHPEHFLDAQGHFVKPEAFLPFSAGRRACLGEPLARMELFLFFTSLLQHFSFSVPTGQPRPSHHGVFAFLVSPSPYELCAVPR

Hepatitis C virus [25] = test: Antiviral activity against Hepatitis C virus genotype 1a by cell-based replicon assay; assay type: functional, Hepacivirus hominis; conditions: subtype 1a
[26] = Volume of distribution at steady state in dog at 2 mg/kg, iv; assay type: ADME, organism-based, Canis lupus familiaris; parameters: dose 2 mg/kg, route intravenous; conditions: in vivo, read-out: Vdss; in short: as §2
[27] = AUC in monkey at 10 mg/kg, po; assay type: ADME, organism-based, Macaca mulatta; parameters: dose 10 mg/kg, route oral; conditions: rhesus monkey, plasma; in short: as §3
[28] = Inhibition of recombinant Hepatitis C virus genotype 1b Con1 NS5B RNA dependent RNA polymerase delta21; parameters: species or system Hepatitis C virus subtype 1b
In short: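 Biochemical polymerase assay with C-terminally truncated genotype 1b NS5B∆21; IC50 taken as mean of duplicates.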

[29] = Plasma protein binding in human; assay type: ADME, cell-free; conditions: read-out: PPB (converted)
Rhesus monkey [30] = test: Half life in monkey at 2 mg/kg, iv; assay type: ADME, organism-based, Macaca mulatta; parameters: dose 2 mg/kg, route intravenous; conditions: in vivo; in short: as §2
[31] = AUC in dog at 10 mg/kg, po; assay type: ADME, organism-based, Canis lupus familiaris; parameters: dose 10 mg/kg, route oral; conditions: plasma; in short: as §3
[32] = Ratio of drug level in rat liver to plasma after 6 hrs; assay type: ADME, cell-free
[33] = Cmax in dog at 10 mg/kg, po; assay type: ADME, organism-based, Canis lupus familiaris; parameters: dose 10 mg/kg, route oral; conditions: in vivo; in short: as §3
[34] = Mean residence time in monkey at 10 mg/kg, po; assay type: ADME, organism-based, Macaca mulatta; parameters: dose 10 mg/kg, route oral; conditions: rhesus monkey, in vivo; in short: as §3
[35] = Inhibition of calf thymus DNA-dependent RNA polymerase; parameters: species or system Bos taurus
[36] = Oral bioavailability in monkey at 10 mg/kg; assay type: ADME, organism-based, Macaca mulatta; conditions: rhesus monkey, in vivo; in short: as §3
[37] = Dissociation constant, pKa of the compound; assay type: physicochemical
In short: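 pKa derived from pH titration curves.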

Cytochrome P450 2C9 = Cytochrome P450 2C9 (Homo sapiens, UniProt P11712); test: Inhibition of CYP2C9 (unknown origin); assay type: ADME
Cytochrome P450 2C9, sequence (P11712 whole entry): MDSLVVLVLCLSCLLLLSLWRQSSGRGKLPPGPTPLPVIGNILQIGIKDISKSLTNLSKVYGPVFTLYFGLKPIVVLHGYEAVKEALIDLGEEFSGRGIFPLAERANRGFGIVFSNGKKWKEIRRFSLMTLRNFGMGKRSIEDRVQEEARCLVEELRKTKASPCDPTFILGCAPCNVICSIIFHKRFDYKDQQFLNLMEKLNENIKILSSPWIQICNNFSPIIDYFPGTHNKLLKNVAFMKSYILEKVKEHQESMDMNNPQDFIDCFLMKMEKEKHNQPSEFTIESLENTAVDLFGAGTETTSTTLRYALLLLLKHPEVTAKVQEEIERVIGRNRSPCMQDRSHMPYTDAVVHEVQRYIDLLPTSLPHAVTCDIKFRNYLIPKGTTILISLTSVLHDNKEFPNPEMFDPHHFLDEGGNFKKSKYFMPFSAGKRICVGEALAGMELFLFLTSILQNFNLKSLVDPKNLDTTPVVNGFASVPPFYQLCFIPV

Rhesus monkey [38] = test: Volume of distribution at steady state in monkey at 2 mg/kg, iv; assay type: ADME, organism-based, Macaca mulatta; parameters: dose 2 mg/kg, route intravenous; conditions: in vivo; in short: as §2
[39] = molecular target: Voltage-gated inwardly rectifying potassium channel KCNH2 (Homo sapiens, UniProt Q12809); test: Inhibition of human ERG channel at 0.8 uM
Voltage-gated inwardly rectifying potassium channel KCNH2, sequence (Q12809 whole entry): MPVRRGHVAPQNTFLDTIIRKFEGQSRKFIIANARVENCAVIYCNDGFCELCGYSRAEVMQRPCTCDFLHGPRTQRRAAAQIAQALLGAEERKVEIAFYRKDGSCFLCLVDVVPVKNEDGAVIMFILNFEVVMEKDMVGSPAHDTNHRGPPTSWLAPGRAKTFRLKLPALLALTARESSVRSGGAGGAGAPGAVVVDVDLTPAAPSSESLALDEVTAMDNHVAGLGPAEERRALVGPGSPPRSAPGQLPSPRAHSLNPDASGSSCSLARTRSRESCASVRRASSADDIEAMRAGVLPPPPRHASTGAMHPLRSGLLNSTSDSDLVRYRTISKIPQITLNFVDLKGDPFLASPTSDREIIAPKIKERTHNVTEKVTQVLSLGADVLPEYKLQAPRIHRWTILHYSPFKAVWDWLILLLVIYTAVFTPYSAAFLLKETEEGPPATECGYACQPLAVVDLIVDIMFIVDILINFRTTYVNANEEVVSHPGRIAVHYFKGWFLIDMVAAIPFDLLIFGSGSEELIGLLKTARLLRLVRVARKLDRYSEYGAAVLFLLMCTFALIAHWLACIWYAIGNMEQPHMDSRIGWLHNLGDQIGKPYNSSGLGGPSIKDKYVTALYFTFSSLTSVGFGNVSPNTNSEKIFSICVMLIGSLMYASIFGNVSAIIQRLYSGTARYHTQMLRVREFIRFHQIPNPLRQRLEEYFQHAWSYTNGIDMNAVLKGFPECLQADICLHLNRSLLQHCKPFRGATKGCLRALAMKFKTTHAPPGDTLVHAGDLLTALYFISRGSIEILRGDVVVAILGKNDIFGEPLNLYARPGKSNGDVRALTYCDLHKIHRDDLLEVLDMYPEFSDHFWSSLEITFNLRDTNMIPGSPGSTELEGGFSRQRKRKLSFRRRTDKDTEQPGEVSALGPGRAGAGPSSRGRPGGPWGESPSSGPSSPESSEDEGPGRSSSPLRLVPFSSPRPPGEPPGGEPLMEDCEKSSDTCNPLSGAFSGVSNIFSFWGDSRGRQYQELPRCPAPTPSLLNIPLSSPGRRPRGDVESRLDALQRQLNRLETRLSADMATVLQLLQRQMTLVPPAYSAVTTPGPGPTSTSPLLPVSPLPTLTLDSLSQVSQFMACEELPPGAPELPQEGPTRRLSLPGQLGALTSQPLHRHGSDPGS

Hepatitis C virus [40] = test: Antiviral activity against Hepatitis C virus genotype 1b assessed as shift in EC50 by cell-based replicon assay in presence of 40% human serum; assay type: functional, Hepacivirus hominis
[41] = Lipophilicity, log D of the compound at pH 7.4; assay type: physicochemical; conditions: buffer

CCOc1cc(NC(=O)C2(NC(=O)c3ccc4c(C5CCCC5)c(-c5ccc(F)cn5)n(C)c4c3)CCC2)ccc1/C=C/C(=O)O
concentration at 2 h [1]: 800 nM | clearance [2]: 6.2 mL/min/kg | Vd [3]: 0.42 L/kg | IC50 [4]: 110 nM | half-life [5]: 1.2 h | EC50 [6]: 16 nM | concentration at 1 h [7]: 1300 nM | bioavailability [8]: 17% | AUC [9]: 6.1 µM·h | Cmax [10]: 2200 nM | MRT [11]: 3 h | half-life [12]: 1.5 h | Papp A→B [13]: 17 ×10⁻⁶ cm/s

CCOc1cc(NC(=O)C2(NC(=O)c3ccc4c(C5CCCC5)c(-c5ncc(Cl)cn5)n(C)c4c3)CCC2)ccc1/C=C/C(=O)O
Activity [14]: Non-toxic | concentration at 2 h [1]: 2300 nM | EC50 (Hepatitis C virus [15]): 11 nM | MRT [16]: 8 h | clearance [2]: 2.6 mL/min/kg | IC50 (Cytochrome P450 2C19): > 30000 nM | CL (Rhesus monkey [17]): 3.6 mL/min/kg | Vd [3]: 0.38 L/kg | IC50 [4]: 110 nM | bioavailability [18]: 29% | Papp A→B [19]: 13 ×10⁻⁶ cm/s | half-life [5]: 1.7 h | EC50 [6]: 13 nM | half-life [20]: 1.73 h | concentration at 1 h [7]: 3400 nM | Cmax [21]: 9600 nM | bioavailability [8]: 19% | half-life [22]: 4.5 h | AUC [9]: 19 µM·h | Activity (Canis familiaris): Non-toxic | CC50 [23]: 38000 nM | IC50 (Cytochrome P450 1A2): > 30000 nM | IC50 (Cytochrome P450 3A4): > 30000 nM | clearance [24]: 1 mL/min/kg | Activity (Salmonella typhimurium): Non-toxic | IC50 (Cytochrome P450 2D6): > 30000 nM | EC50 (Hepatitis C virus [25]): 29 nM | Vd [26]: 0.38 L/kg | AUC [27]: 53 µM·h | IC50 [28]: 84 nM | fraction unbound [29]: 0.004 | Cmax [10]: 6300 nM | t1/2 (Rhesus monkey [30]): 3 h | AUC [31]: 76 µM·h | Kp at 6 h [32]: 5 | Cmax [33]: 8100 nM | MRT [34]: 6.1 h | IC50 [35]: 70000 nM | bioavailability [36]: 72% | pKa [37]: 6.5 | IC50 (Cytochrome P450 2C9): 13500 nM | Vdss (Rhesus monkey [38]): 0.6 L/kg | MRT [11]: 3.6 h | inhibition (INH) [39]: Not Active | half-life [12]: 2.4 h | fold change (FC) (Hepatitis C virus [40]): 3.8 | Papp A→B [13]: 13 ×10⁻⁶ cm/s | logD [41]: 4.1

Cn1c(-c2ccccn2)c(C2CCCC2)c2ccc(C(=O)NC3(C(=O)Nc4ccc(/C=C/C(=O)O)cc4)CCC3)cc21 [BILB-1941]
IC50 [4]: 60 nM | Papp A→B [19]: 11 ×10⁻⁶ cm/s | AUC [9]: 23 µM·h | CC50 [23]: 93000 nM | IC50 (Cytochrome P450 1A2): 13000 nM | IC50 (Cytochrome P450 2D6): > 30000 nM | IC50 [28]: 67 nM | fraction unbound [29]: 0.008 | bioavailability [36]: 70% | pKa [37]: 4.5 | IC50 (Cytochrome P450 2C9): 3500 nM | fold change (FC) (Hepatitis C virus [40]): 3 | logD [41]: 3.3

From ChEMBL document CHEMBL3351932, “Discovery of BI 207524, an indole diamide NS5B thumb pocket 1 inhibitor with improved potency for the potential treatment of chronic hepatitis C virus infection” (J Med Chem, 2014)
